Results: ChEMBL document CHEMBL1138064, “Discovery of N-[(3R)-1-azabicyclo[2.2.2]oct-3-yl]furo[2,3-c]pyridine-5-carboxamide, an agonist of the alpha7 nicotinic acetylcholine receptor, for the potential treatment of cognitive deficits in schizophrenia: synthesis and structure--activity relationship” (J Med Chem, 2006)
The source made the active and inactive calls. No cut-off for these calls is given here.

Assays:
[1] = Ratio of drug level in brain against plasma in rat by MBUA method after 5 min; type: ADME, organism-based; settings: brain and plasma
[2] = Volume of distribution in rat at 5 mg/kg; type: ADME, organism-based; set-up: dose 5 mg/kg; settings: in vivo, read-out: Vdss
Rattus norvegicus [3] = test: Reversal of amphetamine-induced gating deficit in Sprague-Dawley at 0.3 mg/kg, iv; type: functional, organism-based; set-up: dose 0.3 mg/kg
How it was run: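 Anesthetised rats; d-amphetamine 1 mg/kg iv given to disrupt auditory gating recorded in the hippocampal CA3 region (conditioning vs test responses, analogous to human P50). Agonist given iv afterwards; read-out is % gating versus amphetamine-alone. The 10 mg/kg dose was run as a separate experiment. Brain drug levels were measured after the iv doses.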

[4] = biological target: Sodium-dependent noradrenaline transporter (Homo sapiens) (UniProt P23975); test: Inhibition of human NE transporter at 1 uM
[5] = biological target: Type-1 angiotensin II receptor (Homo sapiens) (UniProt P30556); test: Inhibition of AT1 receptor at 1 uM
Sequence of Type-1 angiotensin II receptor (Homo sapiens) (P30556 whole entry): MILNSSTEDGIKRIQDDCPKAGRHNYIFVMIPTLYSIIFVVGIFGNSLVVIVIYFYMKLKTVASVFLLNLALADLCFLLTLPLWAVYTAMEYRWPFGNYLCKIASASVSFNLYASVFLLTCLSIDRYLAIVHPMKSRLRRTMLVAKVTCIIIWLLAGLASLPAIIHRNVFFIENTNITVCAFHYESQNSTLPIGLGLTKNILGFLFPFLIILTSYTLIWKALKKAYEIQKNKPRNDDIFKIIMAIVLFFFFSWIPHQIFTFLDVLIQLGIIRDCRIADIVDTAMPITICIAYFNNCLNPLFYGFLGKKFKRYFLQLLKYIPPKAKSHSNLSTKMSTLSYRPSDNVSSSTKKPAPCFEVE

[6] = biological target: GABA-A receptor; anion channel (Homo sapiens) (UniProt P14867+P47870+P18507+P28472+P48169+Q99928+Q9UN88+P34903+O00591+O14764+Q8N1C3+P18505+P78334+P47869+P31644+Q16445); test: Inhibition of central BZD receptor at 1 uM; type: protein-complex assay
[7] = biological target: Calcitonin gene-related peptide type 1 receptor (Homo sapiens) (UniProt Q16602); test: Inhibition of CGRP receptor at 1 uM
Sequence of Calcitonin gene-related peptide type 1 receptor (Homo sapiens) (Q16602 whole entry): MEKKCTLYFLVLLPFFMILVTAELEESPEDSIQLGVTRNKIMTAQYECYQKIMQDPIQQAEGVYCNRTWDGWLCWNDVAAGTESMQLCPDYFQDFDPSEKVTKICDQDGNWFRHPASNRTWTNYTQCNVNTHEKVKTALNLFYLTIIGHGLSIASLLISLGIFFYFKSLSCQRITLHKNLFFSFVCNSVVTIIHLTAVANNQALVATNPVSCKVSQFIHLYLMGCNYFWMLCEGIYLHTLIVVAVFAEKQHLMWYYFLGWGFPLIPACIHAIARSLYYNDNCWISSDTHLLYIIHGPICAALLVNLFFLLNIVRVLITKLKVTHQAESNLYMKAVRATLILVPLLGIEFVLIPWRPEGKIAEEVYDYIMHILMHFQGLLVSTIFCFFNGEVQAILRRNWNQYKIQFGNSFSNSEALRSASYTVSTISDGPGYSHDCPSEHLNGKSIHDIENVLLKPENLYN

[8] = biological target: Cannabinoid receptor 1 (Homo sapiens) (UniProt P21554); test: Inhibition of CB1 receptor at 1 uM
[9] = biological target: Cholecystokinin receptor type A (Homo sapiens) (UniProt P32238); test: Inhibition of CCK1 receptor at 1 uM
Sequence of Cholecystokinin receptor type A (Homo sapiens) (P32238 whole entry): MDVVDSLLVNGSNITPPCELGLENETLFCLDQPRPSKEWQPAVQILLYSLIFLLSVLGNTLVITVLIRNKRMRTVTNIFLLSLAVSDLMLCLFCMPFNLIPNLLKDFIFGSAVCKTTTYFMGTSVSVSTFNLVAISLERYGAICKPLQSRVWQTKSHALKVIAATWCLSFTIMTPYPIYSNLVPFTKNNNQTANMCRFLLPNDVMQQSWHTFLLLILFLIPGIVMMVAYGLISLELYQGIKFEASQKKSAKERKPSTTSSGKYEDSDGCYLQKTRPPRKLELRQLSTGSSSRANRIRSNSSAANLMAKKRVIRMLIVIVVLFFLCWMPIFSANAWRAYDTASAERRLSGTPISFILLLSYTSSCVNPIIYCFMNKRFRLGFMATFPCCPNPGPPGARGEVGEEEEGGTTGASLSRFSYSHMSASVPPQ

[10] = biological target: Sigma non-opioid intracellular receptor 1 (Homo sapiens) (UniProt Q99720); test: Inhibition of sigma receptor at 1 uM
Homo sapiens [11] = organism: Homo sapiens; test: Inhibition of potassium channel V type at 1 uM
[12] = biological target: Prostaglandin G/H synthase 1 (Homo sapiens) (UniProt P23219); test: Inhibition of COX1 at 1 uM
Sequence of Prostaglandin G/H synthase 1 (Homo sapiens) (P23219 whole entry): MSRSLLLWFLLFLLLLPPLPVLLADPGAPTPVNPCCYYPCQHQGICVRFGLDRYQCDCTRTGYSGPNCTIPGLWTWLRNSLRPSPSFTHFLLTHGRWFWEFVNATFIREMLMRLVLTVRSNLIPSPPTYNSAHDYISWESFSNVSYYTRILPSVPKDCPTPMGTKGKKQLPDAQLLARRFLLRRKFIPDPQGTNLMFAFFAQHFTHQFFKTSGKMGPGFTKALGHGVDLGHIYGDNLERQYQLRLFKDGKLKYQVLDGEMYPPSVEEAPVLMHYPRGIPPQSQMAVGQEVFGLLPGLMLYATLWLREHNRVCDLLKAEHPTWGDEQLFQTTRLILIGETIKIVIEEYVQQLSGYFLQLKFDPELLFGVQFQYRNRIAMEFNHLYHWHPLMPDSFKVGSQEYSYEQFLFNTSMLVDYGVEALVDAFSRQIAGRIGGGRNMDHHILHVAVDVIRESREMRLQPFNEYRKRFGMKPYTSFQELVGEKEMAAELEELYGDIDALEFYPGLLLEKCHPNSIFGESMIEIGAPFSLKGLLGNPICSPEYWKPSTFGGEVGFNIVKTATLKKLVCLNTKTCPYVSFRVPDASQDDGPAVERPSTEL

[13] = biological target: Phosphodiesterase 1 (Homo sapiens) (UniProt P54750+Q01064+Q14123); test: Inhibition of PDE1 at 1 uM; type: protein assay
[14] = biological target: Phosphodiesterase 3 (Homo sapiens) (UniProt Q14432+Q13370); test: Inhibition of PDE3 at 1 uM; type: protein assay
[15] = biological target: Phosphodiesterase 4 (Homo sapiens) (UniProt P27815+Q08499+Q07343+Q08493); test: Inhibition of PDE4 at 1 uM; type: protein assay
[16] = biological target: Angiotensin-converting enzyme (Homo sapiens) (UniProt P12821); test: Inhibition of ACE at 1 uM
[17] = biological target: Endothelin-converting enzyme 1 (Homo sapiens) (UniProt P42892); test: Inhibition of ECE at 1 uM
[18] = biological target: Cathepsin G (Homo sapiens) (UniProt P08311); test: Inhibition of cathepsin G at 1 uM
Sequence of Cathepsin G (Homo sapiens) (P08311 whole entry): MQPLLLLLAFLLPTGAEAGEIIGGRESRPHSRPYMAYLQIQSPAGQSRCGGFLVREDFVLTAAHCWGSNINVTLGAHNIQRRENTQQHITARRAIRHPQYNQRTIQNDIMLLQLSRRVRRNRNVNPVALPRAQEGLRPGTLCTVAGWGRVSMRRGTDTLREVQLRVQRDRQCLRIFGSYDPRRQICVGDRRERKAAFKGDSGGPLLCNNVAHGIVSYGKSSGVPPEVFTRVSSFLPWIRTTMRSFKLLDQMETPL

Homo sapiens [19] = organism: Homo sapiens; test: Inhibition of stimulated adenylate cyclase at 1 uM
[20] = biological target: Protein kinase C (PKC) (Homo sapiens) (UniProt O94806+P41743+P17252+P05129+Q05655+P05771+Q05513+Q02156+P24723+Q15139+Q04759); test: Inhibition of PKC at 1 uM; type: protein assay
Homo sapiens [21] = organism: Homo sapiens; test: Inhibition of phospholipase C at 1 uM
MAO-B = MAO-B (Homo sapiens, UniProt P27338); test: Inhibition of MAO-B at 1 uM
Sequence of MAO-B (P27338 whole entry): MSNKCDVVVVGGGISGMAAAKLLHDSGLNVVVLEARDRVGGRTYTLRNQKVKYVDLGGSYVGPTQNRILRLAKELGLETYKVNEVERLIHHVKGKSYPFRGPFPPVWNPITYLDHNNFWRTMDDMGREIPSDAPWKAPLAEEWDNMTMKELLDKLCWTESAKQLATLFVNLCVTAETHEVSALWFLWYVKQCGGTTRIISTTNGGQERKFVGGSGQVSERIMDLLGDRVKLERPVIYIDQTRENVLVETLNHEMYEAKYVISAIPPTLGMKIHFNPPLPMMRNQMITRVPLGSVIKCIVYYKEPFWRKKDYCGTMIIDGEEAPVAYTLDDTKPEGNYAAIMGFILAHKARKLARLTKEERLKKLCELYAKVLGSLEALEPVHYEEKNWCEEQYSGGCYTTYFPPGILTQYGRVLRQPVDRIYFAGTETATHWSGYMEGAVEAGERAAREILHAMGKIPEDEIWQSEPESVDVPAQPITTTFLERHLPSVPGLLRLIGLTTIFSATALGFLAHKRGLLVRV

Rattus norvegicus [22] = test: Ability to recognize novel object in Sprague-Dawley rat at 1 mg/kg, sc after 24 hrs; type: functional, organism-based; set-up: dose 1 mg/kg
How it was run: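 Rats dosed subcutaneously 30 min before each of three experimental sessions. Discrimination between the novel and the familiar object was scored after a 24 h delay.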

[23] = Ratio of drug level in brain against plasma in rat by MBUA method after 60 min; type: ADME, organism-based; settings: brain and plasma
[24] = biological target: Neuronal acetylcholine receptor subunit alpha-7 (Rattus norvegicus) (UniProt Q05941); test: Activity at alpha7 nAChR in Sprague-Dawley rat hippocampal neurons assessed as induction of MLA-inhibited desensitizing inward current at 0.3 uM relative to (-)-nicotine; type: functional, tissue-based; set-up: scale not given: the % may be the effect or the level left; settings: Hippocampus
How it was run: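 Rat hippocampal neurons were recorded by whole-cell patch clamp with rapid agonist application. Desensitizing inward currents were measured, and α7 mediation was tested with MLA (10 nM), n = 3.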

[25] = Half life in human liver microsome; type: ADME; settings: liver microsomes
[26] = biological target: Adenosine receptor A1 (Homo sapiens) (UniProt P30542); test: Inhibition of adenosine A1 receptor at 1 uM
[27] = biological target: Adenosine A2 receptor (Homo sapiens) (UniProt P29275+P29274); test: Inhibition of adenosine A2 receptor at 1 uM; type: protein assay
[28] = biological target: Adrenergic receptor alpha-1 (Homo sapiens) (UniProt P35348+P25100+P35368); test: Inhibition of adrenergic alpha1 receptor at 1 uM; type: protein assay
[29] = biological target: Glutamate [NMDA] receptor (Homo sapiens) (UniProt Q05586+Q12879+Q13224+O15399+O60391+Q14957+Q8TCU5); test: Inhibition of NMDA receptor at 1 uM; type: protein-complex assay
[30] = biological target: Histamine H2 receptor (Homo sapiens) (UniProt P25021); test: Inhibition of histamine H2 receptor at 1 uM
Homo sapiens [31] = organism: Homo sapiens; test: Inhibition of ML1 receptor at 1 uM
[32] = biological target: Muscarinic acetylcholine receptor M2 (Homo sapiens) (UniProt P08172); test: Inhibition of M2 receptor at 1 uM
Sequence of Muscarinic acetylcholine receptor M2 (Homo sapiens) (P08172 whole entry): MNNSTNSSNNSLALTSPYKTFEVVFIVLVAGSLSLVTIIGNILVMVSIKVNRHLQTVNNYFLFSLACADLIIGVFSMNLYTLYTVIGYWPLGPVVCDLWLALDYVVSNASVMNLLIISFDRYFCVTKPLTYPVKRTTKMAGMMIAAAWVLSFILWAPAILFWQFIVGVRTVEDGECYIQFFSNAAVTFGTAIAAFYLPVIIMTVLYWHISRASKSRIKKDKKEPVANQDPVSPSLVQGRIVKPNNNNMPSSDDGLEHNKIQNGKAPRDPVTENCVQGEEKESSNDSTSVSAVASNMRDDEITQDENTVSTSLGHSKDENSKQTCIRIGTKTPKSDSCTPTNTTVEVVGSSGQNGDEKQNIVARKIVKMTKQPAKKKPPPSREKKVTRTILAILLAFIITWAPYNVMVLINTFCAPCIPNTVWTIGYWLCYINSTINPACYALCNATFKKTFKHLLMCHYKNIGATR

[33] = biological target: Muscarinic acetylcholine receptor M3 (Homo sapiens) (UniProt P20309); test: Inhibition of M3 receptor at 1 uM
Sequence of Muscarinic acetylcholine receptor M3 (Homo sapiens) (P20309 whole entry, looked up): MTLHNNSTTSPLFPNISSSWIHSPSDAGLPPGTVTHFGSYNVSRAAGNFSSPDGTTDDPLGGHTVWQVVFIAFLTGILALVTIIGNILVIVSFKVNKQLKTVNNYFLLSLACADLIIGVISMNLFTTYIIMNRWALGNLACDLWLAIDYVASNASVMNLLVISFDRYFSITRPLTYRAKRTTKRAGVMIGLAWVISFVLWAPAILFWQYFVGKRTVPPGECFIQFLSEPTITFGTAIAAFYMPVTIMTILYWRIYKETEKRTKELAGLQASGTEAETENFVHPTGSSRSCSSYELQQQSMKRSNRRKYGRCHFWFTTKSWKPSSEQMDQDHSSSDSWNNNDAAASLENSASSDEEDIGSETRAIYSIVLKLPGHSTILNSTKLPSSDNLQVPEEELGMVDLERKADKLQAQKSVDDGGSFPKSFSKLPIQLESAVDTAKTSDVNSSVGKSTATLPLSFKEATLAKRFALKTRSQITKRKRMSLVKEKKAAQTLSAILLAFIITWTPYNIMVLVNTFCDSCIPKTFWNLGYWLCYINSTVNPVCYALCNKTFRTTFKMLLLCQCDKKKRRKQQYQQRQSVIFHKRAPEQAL

[34] = biological target: Muscarinic acetylcholine receptor M5 (Homo sapiens) (UniProt P08912); test: Inhibition of M5 receptor at 1 uM
[35] = biological target: Substance-P receptor (Homo sapiens) (UniProt P25103); test: Inhibition of NK1 receptor at 1 uM
[36] = biological target: Delta-type opioid receptor (Homo sapiens) (UniProt P41143); test: Inhibition of human delta opioid receptor at 1 uM
[37] = biological target: Mu-type opioid receptor (Homo sapiens) (UniProt P35372); test: Inhibition of human mu opioid receptor at 1 uM
[38] = biological target: Nociceptin receptor (Homo sapiens) (UniProt P41146); test: Inhibition of ORL1 receptor at 1 uM
Sequence of Nociceptin receptor (Homo sapiens) (P41146 whole entry): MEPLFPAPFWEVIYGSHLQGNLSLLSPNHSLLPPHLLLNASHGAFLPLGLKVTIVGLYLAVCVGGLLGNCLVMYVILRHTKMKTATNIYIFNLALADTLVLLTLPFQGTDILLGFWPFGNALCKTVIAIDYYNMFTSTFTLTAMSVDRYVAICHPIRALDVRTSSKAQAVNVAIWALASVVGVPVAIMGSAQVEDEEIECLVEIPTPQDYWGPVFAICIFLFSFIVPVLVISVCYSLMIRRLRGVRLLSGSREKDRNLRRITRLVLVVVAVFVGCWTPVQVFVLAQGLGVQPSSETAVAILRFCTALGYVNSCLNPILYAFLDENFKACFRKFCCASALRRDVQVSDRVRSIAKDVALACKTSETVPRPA

[39] = biological target: 5-hydroxytryptamine receptor 1A (Homo sapiens) (UniProt P08908); test: Inhibition of 5HT1A receptor at 1 uM
[40] = biological target: 5-hydroxytryptamine receptor 1B (Homo sapiens) (UniProt P28222); test: Inhibition of 5HT1B receptor at 1 uM
Sequence of 5-hydroxytryptamine receptor 1B (Homo sapiens) (P28222 whole entry): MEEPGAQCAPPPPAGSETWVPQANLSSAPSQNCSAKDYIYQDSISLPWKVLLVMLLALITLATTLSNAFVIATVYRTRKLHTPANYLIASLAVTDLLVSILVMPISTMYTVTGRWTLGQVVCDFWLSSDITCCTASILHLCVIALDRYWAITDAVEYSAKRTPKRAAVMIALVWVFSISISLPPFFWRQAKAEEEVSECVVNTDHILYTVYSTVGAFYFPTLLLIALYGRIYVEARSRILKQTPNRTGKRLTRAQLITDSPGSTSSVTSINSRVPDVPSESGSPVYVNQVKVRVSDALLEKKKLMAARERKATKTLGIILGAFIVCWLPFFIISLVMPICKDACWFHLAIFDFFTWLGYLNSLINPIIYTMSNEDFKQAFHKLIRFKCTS

[41] = biological target: 5-hydroxytryptamine receptor 2A (Homo sapiens) (UniProt P28223); test: Inhibition of 5HT2A receptor at 1 uM
[42] = biological target: Vasoactive intestinal polypeptide receptor 1 (Homo sapiens) (UniProt P32241); test: Inhibition of VIP1 receptor at 1 uM
[43] = biological target: Vasopressin V1a receptor (Homo sapiens) (UniProt P37288); test: Inhibition of V1A receptor at 1 uM
Sequence of Vasopressin V1a receptor (Homo sapiens) (P37288 whole entry, looked up): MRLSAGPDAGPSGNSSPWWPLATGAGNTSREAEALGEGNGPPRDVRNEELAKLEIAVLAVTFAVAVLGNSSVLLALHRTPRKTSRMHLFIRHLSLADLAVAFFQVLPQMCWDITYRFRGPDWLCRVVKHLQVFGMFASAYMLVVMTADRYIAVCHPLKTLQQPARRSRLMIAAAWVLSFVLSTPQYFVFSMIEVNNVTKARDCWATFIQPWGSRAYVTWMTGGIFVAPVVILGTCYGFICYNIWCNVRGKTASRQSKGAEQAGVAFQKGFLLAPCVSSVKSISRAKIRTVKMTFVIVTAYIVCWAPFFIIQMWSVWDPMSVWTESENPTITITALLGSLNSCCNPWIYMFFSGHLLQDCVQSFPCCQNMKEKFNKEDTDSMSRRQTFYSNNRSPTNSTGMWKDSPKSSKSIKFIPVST

SMILES: O=C(N[C@H]1CN2CCC1CC2)c1cc2ccoc2cn1 [PHA-543613]
- Kp at 5 min [1]: 1.5
- Vd [2]: 1.8 L/kg
- Activity (Rattus norvegicus [3]): Active
- inhibition [4]: < 10%
- inhibition [5]: 16%
- inhibition [6]: < 10%
- inhibition [7]: < 10%
- inhibition [8]: < 10%
- inhibition [9]: < 10%
- inhibition [10]: < 10%
- inhibition (Homo sapiens [11]): < 10%
- inhibition [12]: < 10%
- inhibition [13]: < 10%
- inhibition [14]: < 10%
- inhibition [15]: < 10%
- inhibition [16]: < 10%
- inhibition [17]: < 10%
- inhibition [18]: 15%
- inhibition (Homo sapiens [19]): < 10%
- inhibition [20]: 18%
- inhibition (Homo sapiens [21]): < 10%
- inhibition at 1 µM (MAO-B): < 10%
- Activity (Rattus norvegicus [22]): Active
- Kp at 1 h [23]: 1.5
- Activity [24]: 34%
- half-life [25]: > 2 h
- inhibition [26]: < 10%
- inhibition [27]: < 10%
- inhibition [28]: < 10%
- inhibition [29]: 11%
- inhibition [30]: < 10%
- inhibition (Homo sapiens [31]): 11%
- inhibition [32]: 23%
- inhibition [33]: 33%
- inhibition [34]: < 10%
- inhibition [35]: 26%
- inhibition [36]: 14%
- inhibition [37]: < 10%
- inhibition [38]: < 10%
- inhibition [39]: < 10%
- inhibition [40]: < 10%
- inhibition [41]: < 10%
- inhibition [42]: < 10%
- inhibition [43]: 14%
